Measurements from ChEMBL document CHEMBL3108706, “Design, synthesis, and biological activity of novel dicoumarol glucagon-like peptide 1 conjugates” (J Med Chem, 2013).
Activity calls are given as the source filed them. The rule behind the calls is not given here.

Columns and labels:
Rattus norvegicus [1] = assay: Anticoagulant activity in Sprague-Dawley rat assessed as prothombin time at 150 nmol/kg, iv administered for 6 days measured on day 7 by coagulometric analysis (reference value: 13.5 +/- 0.32 secs); assay type: functional
Rattus norvegicus [2] = assay: Anticoagulant activity in Sprague-Dawley rat assessed as prothombin time at 25 nmol/kg, iv administered for 6 days measured on day 7 by coagulometric analysis (reference value: 13.5 +/- 0.32 secs); assay type: functional
Mus musculus [3] = assay: Hypoglycemic activity in C57BL/6J-m+/+Leprdb (db/db) mouse assessed as time required to reduce plasma glucose level below 8.35 mM at 150 nmol/kg, ip administered for 0.5 hrs; assay type: functional
How it was run: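 Non-fasted male db/db mice (7 weeks, free access to food and water) got a single ip injection (25 or 150 nmol/kg) or saline. Glucose AUC0−48h and the time for glucose to return below 8.35 mM were derived. Mean ± SD, n = 6.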

Mus musculus [4] = assay: Hypoglycemic activity in C57BL/6J-m+/+Leprdb (db/db) mouse assessed as time required to reduce plasma glucose level below 8.35 mM at 25 nmol/kg, ip administered for 0.5 hrs; assay type: functional
How it was run: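 Non-fasted male db/db mice (7 weeks, free access to food and water) got a single ip injection (25 or 150 nmol/kg) or saline. Mean ± SD, n = 6.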

Mus musculus [5] = assay: Hypoglycemic activity in C57BL/6J-m+/+Leprdb (db/db) mouse assessed as reduction of plasma glucose level at 25 nmol/kg, ip administered 0.5 hrs prior to glucose challenge measured after 18 to 21 hrs by IPGTT (reference value: >30 mM); assay type: functional
Mus musculus [6] = assay: Hypoglycemic activity in C57BL/6J-m+/+Leprdb (db/db) mouse assessed as reduction of plasma glucose level at 25 nmol/kg, ip administered 0.5 hrs prior to glucose challenge measured at 21.5 hrs by IPGTT (reference value: >30 mM); assay type: functional
Mus musculus [7] = assay: Hypoglycemic activity in C57BL/6J-m+/+Leprdb (db/db) mouse assessed as reduction of plasma glucose level at 25 nmol/kg, ip administered 0.5 hrs prior to glucose challenge measured at 21.5 to 24 hrs by IPGTT; assay type: functional, organism-based
Mus musculus [8] = assay: Hypoglycemic activity in C57BL/6J-m+/+Leprdb (db/db) mouse assessed as reduction of plasma glucose level at 25 nmol/kg, ip administered 0.5 hrs prior to glucose challenge measured up to 17 hrs by IPGTT (reference value: >30 mM); assay type: functional
[9] = Mean residence time in Sprague-Dawley rat at 15 nmol/kg, sc by LC-MS/MS analysis; assay type: ADME, organism-based; conditions: in vivo
[10] = Elimination half life in Sprague-Dawley rat at 15 nmol/kg, sc by LC-MS/MS analysis; assay type: ADME, organism-based; conditions: in vivo, read-out: beta t1/2 (converted)
Rattus norvegicus [11] = assay: AUC (0 to infinity) in Sprague-Dawley rat at 15 nmol/kg, sc by LC-MS/MS analysis; assay type: ADME, organism-based, Plasma; design: dose 15 nmol/kg, route subcutaneous, time infinity; conditions: in vivo
[12] = Cmax in Sprague-Dawley rat at 15 nmol/kg, sc by LC-MS/MS analysis; assay type: ADME, organism-based; design: dose 15 nmol/kg, route subcutaneous; conditions: in vivo
[13] = Tmax in Sprague-Dawley rat at 15 nmol/kg, sc by LC-MS/MS analysis; assay type: ADME, organism-based; conditions: in vivo
Rattus norvegicus [14] = assay: Antidiabetic activity in Sprague-Dawley rat assessed as reduction of plasma glucose level at 25 nmol/kg, ip administered 0.5 hrs prior to glucose challenge measured at 15 to 60 mins by OGTT; assay type: functional, organism-based
Rattus norvegicus [15] = assay: Antidiabetic activity in Sprague-Dawley rat assessed as increase of plasma insulin level at 25 nmol/kg, ip administered 0.5 hrs prior to glucose challenge measured for 120 mins by ELISA; assay type: functional, organism-based
How it was run: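 SD rats (200−250 g, n = 6/group) were fasted 12 h and given compound ip (25 nmol/kg) or saline 0.5 h before oral glucose (10 g/kg). Tail-vein blood glucose was read with a meter at −30, 0, 15, 30, 45, 60, 90, 120 and 180 min. Insulin was measured by rat insulin ELISA. Mean ± SD.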

Rattus norvegicus [16] = assay: Antidiabetic activity in Sprague-Dawley rat assessed as increase of plasma insulin level at 25 nmol/kg, ip administered 0.5 hrs prior to glucose challenge measured at 45 mins by ELISA; assay type: functional
Rattus norvegicus [17] = assay: Antidiabetic activity in Sprague-Dawley rat assessed as reduction of plasma glucose level at 25 nmol/kg, ip administered 0.5 hrs prior to glucose challenge by OGTT (reference value: 13.32 +/- 1.84 mM); assay type: functional
albumin = albumin (Homo sapiens, UniProt P02768); assay: Binding affinity to human serum albumin at 100 ug/mL after 3 hrs relative to control; assay type: ADME; conditions: read-out: PB (converted)
How it was run: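 Peptide at 100 μg/mL in PBS (50 μL) was incubated with HSA-conjugated Sepharose resin for 3 h at 25 °C, then centrifuged (1000 rpm, 10 min). Unbound peptide in the supernatant was quantified by micro BCA assay. Nonspecific adsorption was corrected with NHS-inactivated, albumin-free resin.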

[18] = Half life in Sprague-Dawley rat plasma at 1000 ng/mL by LC-MS/MS analysis; assay type: ADME, cell-free
[19] = target: Glucagon-like peptide 1 receptor (Homo sapiens, UniProt P43220); assay: Activation of human GLP-1 receptor overexpressed in HEK293 cells assessed as cAMP accumulation after 20 mins by HTRF assay; assay type: functional, cell-based
Rattus norvegicus [20] = assay: Antidiabetic activity in Sprague-Dawley rat assessed as increase of plasma insulin level at 25 nmol/kg, ip administered 0.5 hrs prior to glucose challenge measured at 15 mins by ELISA; assay type: functional
Rattus norvegicus [21] = assay: Anticoagulant activity in Sprague-Dawley rat assessed as activated […] time at 150 nmol/kg, iv administered for 6 days measured on day 7 by coagulometric analysis (reference value: 26.5 +/- 0.81 secs); assay type: functional
Rattus norvegicus [22] = assay: Anticoagulant activity in Sprague-Dawley rat assessed as activated […] time at 25 nmol/kg, iv administered for 6 days measured on day 7 by coagulometric analysis (reference value: 26.5 +/- 0.81 secs); assay type: functional
Rattus norvegicus [23] = assay: Anticoagulant activity in Sprague-Dawley rat assessed as thombin time at 150 nmol/kg, iv administered for 6 days measured on day 7 by coagulometric analysis (reference value: 19.38 +/- 0.72 secs); assay type: functional
Rattus norvegicus [24] = assay: Anticoagulant activity in Sprague-Dawley rat assessed as thombin time at 25 nmol/kg, iv administered for 6 days measured on day 7 by coagulometric analysis (reference value: 19.38 +/- 0.72 secs); assay type: functional

Chain of albumin (P02768 whole entry): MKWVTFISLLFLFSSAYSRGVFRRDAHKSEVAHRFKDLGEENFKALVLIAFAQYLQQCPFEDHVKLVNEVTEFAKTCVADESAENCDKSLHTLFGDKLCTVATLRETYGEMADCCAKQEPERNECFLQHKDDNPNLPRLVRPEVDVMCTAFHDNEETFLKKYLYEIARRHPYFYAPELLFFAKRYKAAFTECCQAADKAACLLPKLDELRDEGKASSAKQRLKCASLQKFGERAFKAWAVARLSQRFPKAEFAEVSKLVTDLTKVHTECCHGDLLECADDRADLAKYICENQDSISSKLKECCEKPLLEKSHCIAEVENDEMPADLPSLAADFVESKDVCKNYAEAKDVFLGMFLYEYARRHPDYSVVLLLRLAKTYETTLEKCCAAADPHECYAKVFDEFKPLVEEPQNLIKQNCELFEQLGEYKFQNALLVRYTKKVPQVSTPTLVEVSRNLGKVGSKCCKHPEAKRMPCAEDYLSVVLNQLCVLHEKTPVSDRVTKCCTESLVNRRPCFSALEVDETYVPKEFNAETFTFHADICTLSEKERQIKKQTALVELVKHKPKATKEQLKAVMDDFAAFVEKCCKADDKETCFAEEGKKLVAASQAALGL
Chain of Glucagon-like peptide 1 receptor (P43220 whole entry): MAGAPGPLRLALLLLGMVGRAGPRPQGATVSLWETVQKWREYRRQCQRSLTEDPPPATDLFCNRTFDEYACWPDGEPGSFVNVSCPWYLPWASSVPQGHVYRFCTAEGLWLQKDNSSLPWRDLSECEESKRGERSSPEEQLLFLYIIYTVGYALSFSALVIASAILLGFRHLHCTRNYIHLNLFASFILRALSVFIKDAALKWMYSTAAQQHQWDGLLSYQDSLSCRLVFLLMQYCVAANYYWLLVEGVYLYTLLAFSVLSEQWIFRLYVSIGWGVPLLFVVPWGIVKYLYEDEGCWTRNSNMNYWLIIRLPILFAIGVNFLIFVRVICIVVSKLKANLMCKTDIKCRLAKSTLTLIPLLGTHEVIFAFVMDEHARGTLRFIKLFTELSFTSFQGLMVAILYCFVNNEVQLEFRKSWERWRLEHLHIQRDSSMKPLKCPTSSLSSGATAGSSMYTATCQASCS

| SMILES | Time (Mus musculus [4]) [h] | MRT [9] [h] | half-life [10] [h] | AUC (Rattus norvegicus [11]) [ng·h/mL] | Cmax [12] [ng/mL] | Tmax [13] [h] | Activity (Rattus norvegicus [14]) | Activity (Rattus norvegicus [15]) | Activity (Rattus norvegicus [16]) [pM] | Activity (Rattus norvegicus [17]) [mM] | fraction unbound at 3 h, 100 ug/mL (albumin) | half-life at 1000 ng/mL [18] [h] | EC50 [19] [nM] | Activity (Rattus norvegicus [20]) [pM] | other results |
| --- | --- | --- | --- | --- | --- | --- | --- | --- | --- | --- | --- | --- | --- | --- | --- |
| CC[C@H](C)[C@H](NC(=O)[C@H](Cc1ccccc1)NC(=O)[C@H](CCC(=O)O)NC(=O)[C@H](CCCCN)NC(=O)[C@H](C)NC(=O)[C@H](C)NC(=O)[C@H](CCC(N)=O)NC(=O)CNC(=O)[C@H](CCC(=O)O)NC(=O)[C@H](CC(C)C)NC(=O)[C@H](Cc1ccc(O)cc1)NC(=O)[C@H](CO)NC(=O)[C@H](CO)NC(=O)[C@@H](NC(=O)[C@H](CC(=O)O)NC(=O)[C@H](CO)NC(=O)[C@@H](NC(=O)[C@H](Cc1ccccc1)NC(=O)[C@@H](NC(=O)CNC(=O)[C@H](CCC(=O)O)NC(=O)CNC(=O)[C@@H](N)Cc1cnc[nH]1)[C@@H](C)O)[C@@H](C)O)C(C)C)C(=O)N[C@@H](C)C(=O)N[C@@H](Cc1c[nH]c2ccccc12)C(=O)N[C@@H](CC(C)C)C(=O)N[C@H](C(=O)N[C@@H](CCCCN)C(=O)NCC(=O)N[C@@H](CCCNC(=N)N)C(=O)N[C@@H](CSC1CC(=O)N(CCCCCCCCCCCC(=O)Nc2ccc(C(c3c(O)c4ccccc4oc3=O)c3c(O)c4ccccc4oc3=O)cc2)C1=O)C(N)=O)C(C)C (some centres undefined) | 22.5 | 29.8 | 18.8 | 36800 | 907 | 1.3 | Active | Active | 524.26 | 7.8 | 0.06 | 55.8 | 0.0242 | 1052.22 | PT (Rattus norvegicus [1]): 13.53 s; PT (Rattus norvegicus [2]): 13.39 s; Time (Mus musculus [3]): 30.4 h; Activity (Mus musculus [5]): <16 mM; Activity (Mus musculus [6]): 16.25 mM; Activity (Mus musculus [7]): Active; Activity (Mus musculus [8]): <12 mM; APTT (Rattus norvegicus [21]): 26.48 s; APTT (Rattus norvegicus [22]): 26.76 s; TT (Rattus norvegicus [23]): 19.8 s; TT (Rattus norvegicus [24]): 19.4 s |
| CC[C@H](C)[C@H](NC(=O)[C@H](Cc1ccccc1)NC(=O)[C@H](CCC(=O)O)NC(=O)[C@H](CS)NC(=O)[C@H](C)NC(=O)[C@H](C)NC(=O)[C@H](CCC(N)=O)NC(=O)CNC(=O)[C@H](CCC(=O)O)NC(=O)[C@H](CC(C)C)NC(=O)[C@H](Cc1ccc(O)cc1)NC(=O)[C@H](CO)NC(=O)[C@H](CO)NC(=O)[C@@H](NC(=O)[C@H](CC(=O)O)NC(=O)[C@H](CO)NC(=O)[C@@H](NC(=O)[C@H](Cc1ccccc1)NC(=O)[C@@H](NC(=O)CNC(=O)[C@H](CCC(=O)O)NC(=O)CNC(=O)[C@@H](N)Cc1cnc[nH]1)[C@@H](C)O)[C@@H](C)O)C(C)C)C(=O)N[C@@H](C)C(=O)N[C@@H](Cc1c[nH]c2ccccc12)C(=O)N[C@@H](CC(C)C)C(=O)N[C@H](C(=O)N[C@@H](CCCCN)C(=O)NCC(=O)N[C@@H](CCCNC(=N)N)C(N)=O)C(C)C | – | – | – | – | – | – | – | – | – | – | 0.949 | 0.7 | 0.0032 | – | – |
| CC[C@H](C)[C@H](NC(=O)[C@H](Cc1ccccc1)NC(=O)[C@H](CCC(=O)O)NC(=O)[C@H](CCCCN)NC(=O)[C@H](C)NC(=O)[C@H](C)NC(=O)[C@H](CCC(N)=O)NC(=O)CNC(=O)[C@H](CCC(=O)O)NC(=O)[C@H](CC(C)C)NC(=O)[C@H](Cc1ccc(O)cc1)NC(=O)[C@H](CO)NC(=O)[C@H](CSC1CC(=O)N(CCCCCC(=O)Nc2ccc(C(c3c(O)c4ccccc4oc3=O)c3c(O)c4ccccc4oc3=O)cc2)C1=O)NC(=O)[C@@H](NC(=O)[C@H](CC(=O)O)NC(=O)[C@H](CO)NC(=O)[C@@H](NC(=O)[C@H](Cc1ccccc1)NC(=O)[C@@H](NC(=O)CNC(=O)[C@H](CCC(=O)O)NC(=O)CNC(=O)[C@@H](N)Cc1cnc[nH]1)[C@@H](C)O)[C@@H](C)O)C(C)C)C(=O)N[C@@H](C)C(=O)N[C@@H](Cc1c[nH]c2ccccc12)C(=O)N[C@@H](CC(C)C)C(=O)N[C@H](C(=O)N[C@@H](CCCCN)C(=O)NCC(=O)N[C@@H](CCCNC(=N)N)C(N)=O)C(C)C (some centres undefined) | – | – | – | – | – | – | – | – | – | – | 0.162 | 20.7 | 0.0336 | – | – |
| CCCCCCCCCCCCCCCC(=O)N[C@@H](CCC(=O)NCCCC[C@H](NC(=O)[C@H](C)NC(=O)[C@H](C)NC(=O)[C@H](CCC(N)=O)NC(=O)CNC(=O)[C@H](CCC(=O)O)NC(=O)[C@H](CC(C)C)NC(=O)[C@H](Cc1ccc(O)cc1)NC(=O)[C@H](CO)NC(=O)[C@H](CO)NC(=O)[C@@H](NC(=O)[C@H](CC(=O)O)NC(=O)[C@H](CO)NC(=O)[C@@H](NC(=O)[C@H](Cc1ccccc1)NC(=O)[C@@H](NC(=O)CNC(=O)[C@H](CCC(=O)O)NC(=O)[C@H](C)NC(=O)[C@@H](N)Cc1cnc[nH]1)[C@@H](C)O)[C@@H](C)O)C(C)C)C(=O)N[C@@H](CCC(=O)O)C(=O)N[C@@H](Cc1ccccc1)C(=O)N[C@H](C(=O)N[C@@H](C)C(=O)N[C@@H](Cc1c[nH]c2ccccc12)C(=O)N[C@@H](CC(C)C)C(=O)N[C@H](C(=O)N[C@@H](CCCNC(=N)N)C(=O)NCC(=O)N[C@@H](CCCNC(=N)N)C(=O)NCC(=O)O)C(C)C)[C@@H](C)CC)C(=O)O [LIRAGLUTIDE] | 19 | 18.3 | 12.5 | 18100 | 902 | 1.51 | Active | Active | 425.34 | 8.3 | 0.087 | 17.1 | – | 992.08 | – |
